Results published in ChEMBL document CHEMBL1157503, “Affinity of 3-acyl substituted 4-quinolones at the benzodiazepine site of GABA(A) receptors” (Bioorg Med Chem, 2008).
pKi: −log10 of the molar value.

Key:
[1] = Displacement of [3H]flumazenil from GABAA receptor in rat cortical membrane; type: cell membranes
Summary of the method: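 Rat cortex homogenized in Tris-HCl (30 mM, pH 7.4), washed by repeated centrifugation at 27,000g, incubated 30 min at 37 °C, then stored at −20 °C. About 50 µg protein per 0.55 ml assay in Tris-citrate (50 mM, pH 7.1) was incubated with 1 nM ³H-flumazenil for 40 min at 0–4 °C, then filtered on GF/C. Nonspecific binding was set with 1 µM clonazepam.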

[2] = target: T1, GABA-A receptor; alpha-1/beta-2/gamma-2 (Homo sapiens, UniProt P14867+P18507+P47870); experiment: Displacement of [3H]flumazenil from human recombinant GABAA alpha-1-beta-2-gamma-2S receptor expressed in HEK293 cells; type: cell-based
T1 sequence (P14867 whole entry): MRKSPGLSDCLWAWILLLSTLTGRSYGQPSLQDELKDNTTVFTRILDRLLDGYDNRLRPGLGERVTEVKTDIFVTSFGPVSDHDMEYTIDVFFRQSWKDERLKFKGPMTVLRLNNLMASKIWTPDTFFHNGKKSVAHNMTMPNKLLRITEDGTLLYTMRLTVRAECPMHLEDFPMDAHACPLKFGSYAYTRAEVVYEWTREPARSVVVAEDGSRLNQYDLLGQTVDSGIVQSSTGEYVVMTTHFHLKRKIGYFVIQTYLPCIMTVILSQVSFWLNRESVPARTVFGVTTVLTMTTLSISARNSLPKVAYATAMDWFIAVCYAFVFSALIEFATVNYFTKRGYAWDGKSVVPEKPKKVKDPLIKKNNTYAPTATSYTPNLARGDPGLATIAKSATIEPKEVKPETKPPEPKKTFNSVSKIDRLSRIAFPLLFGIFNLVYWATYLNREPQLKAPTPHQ
T1 sequence (P47870 whole entry): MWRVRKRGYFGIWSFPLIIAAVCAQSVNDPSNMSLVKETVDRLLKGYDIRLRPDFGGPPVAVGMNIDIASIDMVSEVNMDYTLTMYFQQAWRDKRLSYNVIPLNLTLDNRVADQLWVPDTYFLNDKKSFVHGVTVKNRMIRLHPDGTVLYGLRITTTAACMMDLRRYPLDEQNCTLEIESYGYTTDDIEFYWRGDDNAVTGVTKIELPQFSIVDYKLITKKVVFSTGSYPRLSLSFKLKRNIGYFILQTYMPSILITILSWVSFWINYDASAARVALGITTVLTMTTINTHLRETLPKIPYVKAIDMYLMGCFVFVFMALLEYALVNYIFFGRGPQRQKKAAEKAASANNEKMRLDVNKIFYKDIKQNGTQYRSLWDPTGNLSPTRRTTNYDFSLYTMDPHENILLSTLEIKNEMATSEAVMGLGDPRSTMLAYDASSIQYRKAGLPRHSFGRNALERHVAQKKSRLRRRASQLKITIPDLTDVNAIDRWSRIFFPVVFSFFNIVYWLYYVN
T1 sequence (P18507 whole entry): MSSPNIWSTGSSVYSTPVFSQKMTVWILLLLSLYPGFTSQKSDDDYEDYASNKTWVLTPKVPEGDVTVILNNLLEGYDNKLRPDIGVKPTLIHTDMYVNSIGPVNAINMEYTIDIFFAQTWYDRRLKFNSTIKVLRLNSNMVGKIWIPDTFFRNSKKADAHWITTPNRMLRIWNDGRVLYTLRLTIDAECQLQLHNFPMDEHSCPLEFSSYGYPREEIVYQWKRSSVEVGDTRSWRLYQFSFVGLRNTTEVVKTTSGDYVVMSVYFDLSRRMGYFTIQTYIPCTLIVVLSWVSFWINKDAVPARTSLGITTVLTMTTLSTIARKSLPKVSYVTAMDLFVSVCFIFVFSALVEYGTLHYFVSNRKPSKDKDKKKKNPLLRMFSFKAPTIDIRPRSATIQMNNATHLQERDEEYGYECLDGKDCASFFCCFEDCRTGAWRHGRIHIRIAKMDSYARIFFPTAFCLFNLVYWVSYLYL
Summary of the method: (§1)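 HEK 293 membranes expressing human α1β2γ2s, α2β2γ2s or α3β2γ2s receptors, about 25 µg protein per 0.55 ml assay in Tris-citrate (50 mM, pH 7.1). Incubated with 1 nM ³H-flumazenil (final) for 40 min at 0–4 °C, then GF/C filtration and ice-cold washes. Nonspecific binding was set with 1 µM clonazepam. […] Mean ± SD of three determinations.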

[3] = Displacement of [3H]flumazenil from human recombinant GABAA alpha-2-beta-2-gamma-2S receptor expressed in HEK293 cells; type: cell-based; summary of the method: as §1
[4] = Displacement of [3H]flumazenil from human recombinant GABAA alpha-3-beta-2-gamma-2S receptor expressed in HEK293 cells; type: cell-based; summary of the method: as §1
Homo sapiens [5] = species on record: Homo sapiens; experiment: Selectivity ratio of Ki for human recombinant GABAA alpha-2-beta-2-gamma-2S receptor to Ki for human recombinant GABAA alpha-1-beta-2-gamma-2S receptor
Summary of the method: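 Displacement of 1 nM [3H]flumazenil from HEK 293 membranes expressing human α2β2γ2s or α1β2γ2s receptors (about 25 µg protein per 0.55 ml), in 50 mM Tris-citrate pH 7.1, 40 min at 0–4 °C. Filtered on glass fibre. Nonspecific binding with 1 µM clonazepam. IC50 from 4–6 concentrations. […] Ratio is Ki α2/Ki α1.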

Homo sapiens [6] = species on record: Homo sapiens; experiment: Selectivity ratio of Ki for human recombinant GABAA alpha-3-beta-2-gamma-2S receptor to Ki for human recombinant GABAA alpha-1-beta-2-gamma-2S receptor
Summary of the method: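 Ratio of the Ki at human α3β2γ2s to the Ki at human α1β2γ2s, both from ³H-flumazenil (1 nM) displacement in HEK 293 membranes (40 min, 0–4 °C, 1 µM clonazepam nonspecific).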

pKi [1] | pKi [2] | Ratio Ki (Homo sapiens [6]) | SMILES | pKi [3] | pKi [4] | Ratio Ki (Homo sapiens [5])
 | 9.57 |  | CCOC(=O)c1cnc2ccc(Cc3ccccc3)cc2c1O |  |  | 
9.06 |  |  | CCCCC(=O)c1c[nH]c2ccc([N+](=O)[O-])cc2c1=O |  |  | 
9.57 | 9.92 | 18 | CCCCC(=O)c1c[nH]c2ccc(Cc3cccnc3)cc2c1=O |  | 8.66 | 
8.82 | 9.06 | 26 | O=C(CC1CCCC1)c1c[nH]c2ccc(Cc3cccnc3)cc2c1=O |  | 7.64 | 
7.52 |  |  | CCc1ccc2[nH]cc(C(=O)CC3CCCCC3)c(=O)c2c1 |  |  | 
9.38 | 9.28 | 2 | CCCCC(=O)c1c[nH]c2ccc(CCc3ccccc3)cc2c1=O | 8.77 | 8.96 | 3
9.66 | 9.92 | 13 | CCCC(=O)c1c[nH]c2ccc(Cc3ccccc3)cc2c1=O | 9.09 | 8.81 | 7
9.05 | 9.42 | 7 | CCCCC(=O)c1c[nH]c2ccc(CC)cc2c1=O | 8.80 | 8.55 | 4

Second part, the compound before the results:

SMILES | pKi [1] | pKi [2] | Ratio Ki (Homo sapiens [6]) | pKi [3] | pKi [4] | Ratio Ki (Homo sapiens [5])
CCCCCC(=O)c1c[nH]c2ccc(CC)cc2c1=O | 9.01 |  |  |  |  | 
CCc1ccc2[nH]cc(C(=O)CC(C)CC)c(=O)c2c1 (stereo unspecified) | 7.74 |  |  |  |  | 
CCc1ccc2[nH]cc(C(=O)CCC(C)(C)C)c(=O)c2c1 | 7.72 |  |  |  |  | 
CCCCCCC(=O)c1c[nH]c2ccc(CC)cc2c1=O | 8.68 |  |  |  |  | 
CCCCC(=O)c1c[nH]c2ccc(CCCc3ccccc3)cc2c1=O | 8.60 | 8.49 | 4 | 7.80 | 7.84 | 5
CCCCC(=O)c1c[nH]c2ccc(Cc3ccncc3)cc2c1=O | 9.28 | 9.41 | 5 | 8.57 | 8.68 | 7
CCCCC(=O)c1c[nH]c2ccc(Cc3ccccc3)cc2c1=O | 9.77 | 9.92 | 5 | 9.40 | 9.21 | 3
CCOC(=O)c1c[nH]c2ccc(Cc3ccccc3)cc2c1=O | 8.85 |  | 27 |  | 8.14 | 
CCCCC(=O)c1c[nH]c2ccc(Cc3ccc4ccccc4c3)cc2c1=O | 8.89 | 8.57 | 3 | 7.66 | 8.06 | 8
CCOC(=O)c1cnc2ccc(CC)cc2c1O | 7.70 | 8.23 | 9 |  | 7.28 | 
CCCCC(=O)c1c[nH]c2ccc(Cc3ccccn3)cc2c1=O | 9.64 | 9.85 | 16 |  | 8.66 | 
CCc1ccc2[nH]cc(C(=O)CCC(C)C)c(=O)c2c1 | 8.60 |  |  |  |  | 
O=C(CC1CCCC1)c1c[nH]c2ccc(Cc3ccccc3)cc2c1=O | 9.00 | 9.29 | 25 |  | 7.89 | 
CCc1ccc2[nH]cc(C(=O)Cc3ccccc3)c(=O)c2c1 | 7.16 |  |  |  |  | 
CCCCC(=O)c1c[nH]c2ccccc2c1=O | 8.66 | 9.01 | 9 |  | 8.04 | 
CCc1ccc2[nH]cc(C(=O)CC3CCCC3)c(=O)c2c1 | 8.10 | 8.29 | 15 | 7.51 | 7.13 | 6
CCCCC(=O)c1c[nH]c2ccc(-c3ccccc3)cc2c1=O | 7.55 |  |  |  |  | 
CCCCC(=O)c1c[nH]c2ccc(Br)cc2c1=O | 9.27 |  |  |  |  | 
